As usually defined, the inhibition is the relative decrease from the control value, in per cent. What is called IC50 is the concentration at which inhibition is half-maximal. A word on the Ki: it is the dissociation constant of the complex between target and ligand, obtained from inhibition or displacement. High values mean a looser hold on the target, low ones a stronger hold on the target.

The source of these data is ChEMBL document CHEMBL1166011, “A bastadin with potent and selective delta-opioid receptor binding affinity from the Australian sponge Ianthella flabelliformis” (J Nat Prod, 2010).

Calls of active or inactive are those of the source. The rule behind the calls is not given here.

The species entered for assay [1] is Cavia porcellus. Kind of assay: Displacement of [3H]DPDPE from delta opioid receptor in guinea pig forebrain at 100 uM by beta plate scintillation counting. The essentials:
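Pooled guinea pig forebrain membranes, Tris·HCl pH 7.4 prep with 37 °C 45 min preincubation to remove endogenous ligands. 1 nM [3H]DPDPE, 315 µg membrane protein, 10 µM naloxone defines nonspecific binding; 90 min rt. Single 100 µM screen, 2% final DMSO. Glass fiber B filtration, scintillation counting. % activity = 100 − % control.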
In general terms: Loss of bound radioactivity is the signal in a displacement assay; it reports binding, not function.

The species named for assay [2] is Cavia porcellus. Kind of assay: Displacement of [3H]DAMGO from mu opioid receptor in guinea pig forebrain at 100 uM by beta plate scintillation counting. Put shortly:
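Guinea pig forebrain membranes (pooled, homogenized in 50 mM Tris·HCl pH 7.4, preincubated 37 °C 45 min to strip endogenous ligands, washed). 1 nM [3H]DAMGO, 315 µg protein, nonspecific binding with 10 µM naloxone; 90 min rt. Compound at 100 µM in 2% final DMSO. Filtration onto glass fiber B mats. % activity = 100 − % control, specific binding.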

The species entered for assay [3] is Cavia porcellus. Kind of assay: Displacement of [3H]U69593 from kappa opioid receptor in guinea pig cerebellum at 100 uM by beta plate scintillation counting. The class given is tissue-based. Put shortly: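 Pooled guinea pig cerebellum membranes (Tris·HCl pH 7.4, endogenous ligands removed at 37 °C 45 min). 1 nM [3H]U69593, 190 µg protein, 10 µM naloxone for nonspecific binding; 90 min rt. Tested up to 100 µM, 2% final DMSO. Filtration onto glass fiber B mats presoaked in 0.01% polyethylenimine; % activity from specific binding.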

Assay [4] is described as follows: Displacement of [3H]DPDPE from delta opioid receptor in guinea pig forebrain by beta plate scintillation counting. The arrangement: species or system Cavia porcellus. The essentials: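 Delta binding on pooled guinea pig forebrain membranes with 1 nM [3H]DPDPE, 315 µg protein, 10 µM naloxone for nonspecific binding; 90 min rt, filtration onto glass fiber B mats. Concentration-response over 11 treatment levels, 2% final DMSO. IC50 and Ki from nonlinear least-squares fitting, model testing by ANOVA.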

Assay [5] is filed under the species Cavia porcellus. Kind of assay: Selectivity for guinea pig delta opioid receptor over guinea pig mu opioid receptor.
Assay [6] is filed under the species Cavia porcellus. Kind of assay: Selectivity for guinea pig delta opioid receptor over guinea pig kappa opioid receptor.
Assay [7] in a line: Displacement of [3H]DAMGO from mu opioid receptor in guinea pig forebrain by beta plate scintillation counting.
Assay [8] is described as follows: Displacement of [3H]U69593 from kappa opioid receptor in guinea pig cerebellum by beta plate scintillation counting.

Regarding `O=C1N/C=C/c2ccc(c(Br)c2)Oc2cc(ccc2OS(=O)(=O)O)CCNC(=O)/C(=N/O)C(O)c2cc(Br)c(c(Br)c2)Oc2cc(cc(Br)c2O)C/C1=N\O` (stereo not given), the inhibition in assay [1] was determined as 86%; in assay [2], 39%. Moreover, the outcome in assay [3] was inactive.

Turning to `O=C1N/C=C/c2ccc(c(Br)c2)Oc2cc(ccc2OS(=O)(=O)O)CCNC(=O)/C(=N/O)Cc2cc(Br)c(c(Br)c2)Oc2cc(cc(Br)c2O)C/C1=N\O`, the values for the inhibition in assay [1] and in assay [2] were 87% and 57%, respectively. Further, the outcome in assay [3] was inactive.

Take `O=C1NCC(O)c2ccc(c(Br)c2)Oc2cc(ccc2O)CCNC(=O)/C(=N/O)C(O)c2cc(Br)c(c(Br)c2)Oc2cc(cc(Br)c2OS(=O)(=O)O)C/C1=N\O` (stereo not given) [BASTADIN 26]: in assay [4], the IC50 turned out to be 206 nM and the inhibitory constant (Ki) turned out to be 100 nM. Further, the inhibition entry in assay [2] was “inactive”. The result in assay [3] was inactive. The Selectivity ratio in assay [5] was greater than 1000. The Selectivity ratio in assay [6] is greater than 1000.

For the compound `C=CCN1CC[C@]23c4c5ccc(O)c4O[C@H]2C(=O)CC[C@@]3(O)[C@H]1C5` [NALOXONE], the Ki in assay [4] was found to be 30 nM; in assay [7] it was 3.9 nM; in assay [8], 2.6 nM.
